pIC50: −log10 of the molar value.
Columns and labels:
[1] = biological target: Hepatocyte growth factor receptor (Homo sapiens, UniProt P08581); experiment: Inhibition of c-MET (unknown origin) using poly (Glu, Tyr) (4:1) as substrate after 30 mins by spectrophotometric analysis
A549 = experiment: Cytotoxicity against human A549 cells after 72 hrs by MTT assay; assay type: functional, cell-based; settings: A549, 72 h
In short: (§1)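 Cells grown in MEM with 10% FBS; about 4 × 10³ cells per well, preincubated 24 h at 37 °C in 5% CO₂, then exposed to compound for 72 h. Each line tested three times; IC50 is mean of three determinations.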

[2] = Cytotoxicity against human H460 cells after 72 hrs by MTT assay; settings: NCI-H460, 72 h
[3] = biological target: T1, Receptor-type tyrosine-protein kinase FLT3 (Homo sapiens, UniProt P36888); experiment: Inhibition of FLT3 (unknown origin) using poly (Glu, Tyr) (4:1) as substrate after 30 mins by spectrophotometric analysis
T1 sequence (P36888 whole entry): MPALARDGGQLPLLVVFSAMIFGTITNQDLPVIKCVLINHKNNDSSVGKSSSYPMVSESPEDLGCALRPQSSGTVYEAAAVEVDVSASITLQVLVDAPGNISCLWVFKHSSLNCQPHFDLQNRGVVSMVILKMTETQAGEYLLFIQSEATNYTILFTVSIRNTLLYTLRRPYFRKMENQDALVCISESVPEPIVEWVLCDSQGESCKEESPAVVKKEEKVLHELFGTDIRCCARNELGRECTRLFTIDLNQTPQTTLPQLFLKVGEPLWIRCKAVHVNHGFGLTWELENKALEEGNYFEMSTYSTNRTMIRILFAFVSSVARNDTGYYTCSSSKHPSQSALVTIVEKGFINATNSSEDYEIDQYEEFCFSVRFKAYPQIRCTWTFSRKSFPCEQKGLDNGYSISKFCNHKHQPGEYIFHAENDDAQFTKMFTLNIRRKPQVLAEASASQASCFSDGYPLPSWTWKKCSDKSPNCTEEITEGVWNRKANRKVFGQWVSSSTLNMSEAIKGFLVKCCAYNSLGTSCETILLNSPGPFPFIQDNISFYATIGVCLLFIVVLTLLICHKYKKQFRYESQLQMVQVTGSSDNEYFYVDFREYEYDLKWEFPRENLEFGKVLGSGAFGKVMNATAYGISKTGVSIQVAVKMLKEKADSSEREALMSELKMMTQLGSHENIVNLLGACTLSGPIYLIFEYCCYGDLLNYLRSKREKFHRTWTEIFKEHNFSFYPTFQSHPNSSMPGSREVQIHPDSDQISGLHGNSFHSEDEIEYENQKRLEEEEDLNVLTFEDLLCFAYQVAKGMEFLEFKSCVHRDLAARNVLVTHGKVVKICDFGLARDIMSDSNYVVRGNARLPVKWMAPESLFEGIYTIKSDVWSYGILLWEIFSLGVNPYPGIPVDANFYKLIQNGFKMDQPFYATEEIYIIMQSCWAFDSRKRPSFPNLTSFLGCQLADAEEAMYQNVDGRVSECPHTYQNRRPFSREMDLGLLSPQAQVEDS

[4] = biological target: Epidermal growth factor receptor (Homo sapiens, UniProt P00533); experiment: Inhibition of EGFR (unknown origin) using poly (Glu, Tyr) (4:1) as substrate after 30 mins by spectrophotometric analysis
[5] = Ratio of foretinib IC50 to compound IC50 for human H460 cells; assay type: functional
U-87 MG = experiment: Ratio of foretinib IC50 to compound IC50 for human U87MG cells; assay type: functional, U-87MG ATCC
[6] = biological target: Platelet-derived growth factor receptor beta (Homo sapiens, UniProt P09619); experiment: Inhibition of PDGFRbeta (unknown origin) using poly (Glu, Tyr) (4:1) as substrate after 30 mins by spectrophotometric analysis
Sequence of Platelet-derived growth factor receptor beta (P09619 whole entry): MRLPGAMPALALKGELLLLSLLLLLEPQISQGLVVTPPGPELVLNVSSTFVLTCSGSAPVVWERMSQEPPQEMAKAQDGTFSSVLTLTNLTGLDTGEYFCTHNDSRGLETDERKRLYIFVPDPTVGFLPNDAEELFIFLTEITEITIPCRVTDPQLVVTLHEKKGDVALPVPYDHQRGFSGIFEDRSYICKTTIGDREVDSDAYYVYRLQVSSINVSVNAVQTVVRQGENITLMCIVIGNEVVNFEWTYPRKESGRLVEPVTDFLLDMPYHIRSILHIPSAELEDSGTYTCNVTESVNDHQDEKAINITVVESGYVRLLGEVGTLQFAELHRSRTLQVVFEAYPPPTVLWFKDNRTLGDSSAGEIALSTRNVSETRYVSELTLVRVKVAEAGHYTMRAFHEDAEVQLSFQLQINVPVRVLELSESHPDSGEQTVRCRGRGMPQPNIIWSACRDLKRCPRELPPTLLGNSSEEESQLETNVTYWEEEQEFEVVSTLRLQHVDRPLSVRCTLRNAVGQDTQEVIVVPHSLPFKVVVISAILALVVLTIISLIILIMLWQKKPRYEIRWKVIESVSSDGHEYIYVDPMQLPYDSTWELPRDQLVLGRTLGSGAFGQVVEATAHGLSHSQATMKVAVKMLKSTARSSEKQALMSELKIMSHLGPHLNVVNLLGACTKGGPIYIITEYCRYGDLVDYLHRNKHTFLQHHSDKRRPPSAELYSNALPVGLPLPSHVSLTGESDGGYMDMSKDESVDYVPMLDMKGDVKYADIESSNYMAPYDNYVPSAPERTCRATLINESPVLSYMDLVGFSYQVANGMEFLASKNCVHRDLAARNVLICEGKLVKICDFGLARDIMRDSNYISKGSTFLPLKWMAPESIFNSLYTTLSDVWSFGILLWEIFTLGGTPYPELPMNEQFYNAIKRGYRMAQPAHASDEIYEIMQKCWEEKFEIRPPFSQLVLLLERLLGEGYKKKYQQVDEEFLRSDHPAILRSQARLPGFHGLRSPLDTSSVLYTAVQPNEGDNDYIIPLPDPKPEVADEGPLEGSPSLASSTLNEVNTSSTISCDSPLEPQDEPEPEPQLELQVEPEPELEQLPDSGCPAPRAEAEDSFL

[7] = biological target: Mast/stem cell growth factor receptor Kit (Homo sapiens, UniProt P10721); experiment: Inhibition of c-KIT (unknown origin) using poly (Glu, Tyr) (4:1) as substrate after 30 mins by spectrophotometric analysis
Sequence of Mast/stem cell growth factor receptor Kit (P10721 whole entry): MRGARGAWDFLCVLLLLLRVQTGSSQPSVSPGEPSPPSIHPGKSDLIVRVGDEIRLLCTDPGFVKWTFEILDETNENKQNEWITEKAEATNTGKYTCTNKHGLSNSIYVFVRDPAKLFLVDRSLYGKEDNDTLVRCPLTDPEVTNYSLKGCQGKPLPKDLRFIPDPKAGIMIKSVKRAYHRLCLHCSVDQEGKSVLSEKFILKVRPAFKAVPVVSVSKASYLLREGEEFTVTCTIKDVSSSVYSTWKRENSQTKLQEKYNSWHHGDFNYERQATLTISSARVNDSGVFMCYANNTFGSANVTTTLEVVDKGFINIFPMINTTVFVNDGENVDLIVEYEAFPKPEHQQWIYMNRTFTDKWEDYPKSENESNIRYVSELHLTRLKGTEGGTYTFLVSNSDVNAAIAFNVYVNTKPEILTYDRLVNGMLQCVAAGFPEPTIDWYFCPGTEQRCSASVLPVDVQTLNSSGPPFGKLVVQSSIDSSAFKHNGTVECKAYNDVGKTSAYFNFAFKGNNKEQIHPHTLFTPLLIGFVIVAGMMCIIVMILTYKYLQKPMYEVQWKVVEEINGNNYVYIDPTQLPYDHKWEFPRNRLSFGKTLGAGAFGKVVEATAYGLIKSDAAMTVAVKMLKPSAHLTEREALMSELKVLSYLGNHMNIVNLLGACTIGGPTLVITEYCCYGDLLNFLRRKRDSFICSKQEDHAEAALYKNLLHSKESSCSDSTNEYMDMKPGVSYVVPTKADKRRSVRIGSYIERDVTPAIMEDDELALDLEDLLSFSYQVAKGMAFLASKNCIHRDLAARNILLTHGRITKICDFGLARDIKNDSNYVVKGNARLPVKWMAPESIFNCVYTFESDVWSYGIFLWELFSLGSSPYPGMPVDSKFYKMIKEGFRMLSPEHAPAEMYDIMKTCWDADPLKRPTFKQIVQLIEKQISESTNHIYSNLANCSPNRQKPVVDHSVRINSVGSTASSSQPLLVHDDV

MKN-45 = experiment: Cytotoxicity against human MKN45 cells after 72 hrs by MTT assay; settings: MKN-45, 72 h
[8] = Cytotoxicity against human U87MG cells after 72 hrs by MTT assay; assay type: functional, cell-based, U-87MG ATCC; settings: U-87 MG; in short: as §1
[9] = biological target: Vascular endothelial growth factor receptor 2 (Homo sapiens, UniProt P35968); experiment: Inhibition of VEGFR2 (unknown origin) using poly (Glu, Tyr) (4:1) as substrate after 30 mins by spectrophotometric analysis
Sequence of Vascular endothelial growth factor receptor 2 (P35968 whole entry): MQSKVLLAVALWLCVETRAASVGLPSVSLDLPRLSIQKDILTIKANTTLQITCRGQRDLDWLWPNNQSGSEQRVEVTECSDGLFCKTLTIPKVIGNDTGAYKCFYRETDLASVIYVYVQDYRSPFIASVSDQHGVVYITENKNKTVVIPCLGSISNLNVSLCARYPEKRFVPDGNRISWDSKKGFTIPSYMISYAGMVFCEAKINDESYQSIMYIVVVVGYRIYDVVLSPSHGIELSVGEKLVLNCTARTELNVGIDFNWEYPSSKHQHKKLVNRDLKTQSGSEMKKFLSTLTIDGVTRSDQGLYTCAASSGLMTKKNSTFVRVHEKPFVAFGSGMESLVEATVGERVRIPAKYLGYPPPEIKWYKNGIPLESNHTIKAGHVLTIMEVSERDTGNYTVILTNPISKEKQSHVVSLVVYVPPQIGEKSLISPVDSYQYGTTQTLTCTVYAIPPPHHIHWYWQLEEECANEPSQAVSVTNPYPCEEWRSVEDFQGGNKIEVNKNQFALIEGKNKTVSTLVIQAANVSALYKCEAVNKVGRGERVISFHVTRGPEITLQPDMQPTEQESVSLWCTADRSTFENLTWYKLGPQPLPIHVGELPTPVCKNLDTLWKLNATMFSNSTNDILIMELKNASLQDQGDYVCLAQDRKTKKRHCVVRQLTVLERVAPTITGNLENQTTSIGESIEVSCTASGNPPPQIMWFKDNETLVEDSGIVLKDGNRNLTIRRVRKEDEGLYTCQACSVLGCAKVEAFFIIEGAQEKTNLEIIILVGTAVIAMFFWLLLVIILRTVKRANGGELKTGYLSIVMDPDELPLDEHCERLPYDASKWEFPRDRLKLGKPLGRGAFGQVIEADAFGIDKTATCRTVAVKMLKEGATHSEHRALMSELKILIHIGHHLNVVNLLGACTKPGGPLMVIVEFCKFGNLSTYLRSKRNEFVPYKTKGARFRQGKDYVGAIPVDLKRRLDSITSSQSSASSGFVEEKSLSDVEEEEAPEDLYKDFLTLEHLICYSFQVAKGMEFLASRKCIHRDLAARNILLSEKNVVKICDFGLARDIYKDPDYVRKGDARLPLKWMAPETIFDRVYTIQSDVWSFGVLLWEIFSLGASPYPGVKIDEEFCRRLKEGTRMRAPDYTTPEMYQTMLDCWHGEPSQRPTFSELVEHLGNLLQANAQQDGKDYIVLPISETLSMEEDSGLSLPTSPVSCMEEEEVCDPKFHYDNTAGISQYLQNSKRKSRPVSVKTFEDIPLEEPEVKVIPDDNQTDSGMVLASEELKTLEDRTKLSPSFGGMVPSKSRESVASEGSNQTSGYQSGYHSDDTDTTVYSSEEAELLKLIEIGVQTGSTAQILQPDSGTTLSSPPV

HT-29 [10] = experiment: Ratio of foretinib IC50 to compound IC50 for human HT-29 cells; assay type: functional
HT-29 [11] = experiment: Cytotoxicity against human HT-29 cells after 72 hrs by MTT assay; settings: HT-29, 72 h

Sequence of Hepatocyte growth factor receptor (P08581 whole entry): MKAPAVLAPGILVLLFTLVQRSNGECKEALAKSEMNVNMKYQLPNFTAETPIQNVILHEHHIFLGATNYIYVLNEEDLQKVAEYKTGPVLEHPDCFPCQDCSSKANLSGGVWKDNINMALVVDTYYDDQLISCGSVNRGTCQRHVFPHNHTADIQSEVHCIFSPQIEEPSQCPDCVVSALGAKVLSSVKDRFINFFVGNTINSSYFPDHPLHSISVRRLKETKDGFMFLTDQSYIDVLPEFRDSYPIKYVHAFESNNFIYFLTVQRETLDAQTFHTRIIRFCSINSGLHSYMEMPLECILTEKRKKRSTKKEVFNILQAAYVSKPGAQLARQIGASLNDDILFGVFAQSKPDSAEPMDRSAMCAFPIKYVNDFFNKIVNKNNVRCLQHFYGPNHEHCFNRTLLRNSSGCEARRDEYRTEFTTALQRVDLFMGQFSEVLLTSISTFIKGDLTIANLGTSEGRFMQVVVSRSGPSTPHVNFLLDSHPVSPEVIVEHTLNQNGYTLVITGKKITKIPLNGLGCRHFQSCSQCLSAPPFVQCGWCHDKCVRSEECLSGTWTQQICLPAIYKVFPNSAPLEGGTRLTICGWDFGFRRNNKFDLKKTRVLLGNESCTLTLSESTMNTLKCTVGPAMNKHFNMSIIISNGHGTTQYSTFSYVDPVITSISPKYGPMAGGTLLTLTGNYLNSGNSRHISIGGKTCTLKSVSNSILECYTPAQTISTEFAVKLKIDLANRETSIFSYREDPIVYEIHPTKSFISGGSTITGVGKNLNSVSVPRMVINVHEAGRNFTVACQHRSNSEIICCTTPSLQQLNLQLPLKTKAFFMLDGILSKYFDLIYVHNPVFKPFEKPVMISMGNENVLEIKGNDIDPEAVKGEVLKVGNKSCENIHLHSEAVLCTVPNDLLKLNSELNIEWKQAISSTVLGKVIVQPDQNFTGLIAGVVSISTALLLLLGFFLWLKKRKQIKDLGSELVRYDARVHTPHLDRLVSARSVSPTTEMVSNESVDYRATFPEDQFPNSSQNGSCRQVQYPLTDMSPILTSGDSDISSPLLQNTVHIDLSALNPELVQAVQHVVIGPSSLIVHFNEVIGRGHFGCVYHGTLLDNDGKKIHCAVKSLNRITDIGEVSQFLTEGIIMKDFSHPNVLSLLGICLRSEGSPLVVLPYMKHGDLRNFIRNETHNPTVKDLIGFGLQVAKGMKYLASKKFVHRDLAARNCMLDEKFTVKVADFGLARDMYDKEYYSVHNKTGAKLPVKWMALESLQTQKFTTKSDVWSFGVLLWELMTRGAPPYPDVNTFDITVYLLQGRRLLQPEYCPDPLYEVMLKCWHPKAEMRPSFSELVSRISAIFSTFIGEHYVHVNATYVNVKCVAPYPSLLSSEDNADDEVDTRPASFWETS

COc1cc2c(Oc3ccc(NC(=O)c4cc(-c5ccc(C)cc5)ccn4)cc3F)ccnc2cc1OCCCN1CCN(C)CC1
pIC50 [1]: 8.86
pIC50 (A549): 7.00
pIC50 [2]: 7.43
pIC50 [3]: 8.97
pIC50 [4]: 7.05
Ratio IC50 [5]: 5.8
Ratio IC50 (U-87 MG): 1.2
pIC50 [6]: 8.85
pIC50 [7]: 6.35
pIC50 (MKN-45): 7.14
pIC50 [8]: 6.09
pIC50 [9]: 6.27
Ratio IC50 (HT-29 [10]): 7.3
pIC50 (HT-29 [11]): 7.59

From ChEMBL document CHEMBL2434847, “Design, synthesis, and structure-activity relationships of novel 6,7-disubstituted-4-phenoxyquinoline derivatives as potential antitumor agents” (Eur J Med Chem, 2013)
